ChEMBL document CHEMBL1128472, “Reversible inhibitors of the gastric (H+/K+)-ATPase. 5. Substituted 2,4-diaminoquinazolines and thienopyrimidines” (J Med Chem, 1995)

What was measured:
[1] = target: Potassium-transporting ATPase (Sus scrofa, UniProt P19156); experiment: Inhibition of K+ stimulated gastric ATPase activity; type: tissue-based, Stomach
In short: (§1)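 K+-stimulated ATPase activity measured in a lyophilized gastric vesicle preparation at pH 7; enzyme concentration estimated at around 2 nM from 32P-ATP binding.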

Canis familiaris [2] = experiment: Histamine-stimulated gastric acid secretion in Heidenhain pouch dog at 1uM/Kg, on iv administration of the compound; type: functional, Canis lupus familiaris, Stomach
Canis familiaris [3] = experiment: Histamine-stimulated gastric acid secretion in Heidenhain pouch dog at 4uM/Kg, on oral administration of the compound
[4] = target: T1, Potassium-transporting ATPase (Rattus norvegicus) (UniProt P09626+P18598); experiment: Inhibition of pentagastrin stimulated gastric acid secretion in anesthetized rat 10 uM/kg, on iv administration of the compound.; type: functional, organism-based; conditions: Stomach
In short: (§2)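 Anaesthetized rat with lumen-perfused stomach; acid secretion induced by pentagastrin; compound given intravenously; inhibition of acid output recorded.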

[5] = target: T1, Potassium-transporting ATPase (Rattus norvegicus); experiment: Inhibition of pentagastrin stimulated gastric acid secretion in anesthetized rat at 10 uM/kg; type: functional; conditions: Stomach; 10 umol/kg; in short: as §2
Canis familiaris [6] = experiment: % inhibition of Histamine-stimulated gastric acid secretion in Heidenhain pouch dog at 4 uM/kg, on peroral administration of the compound.; type: functional, Canis lupus familiaris, Stomach
In short: (§3)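 Heidenhain pouch dogs with histamine-stimulated acid secretion; compound given orally as a dry powder in a hard gelatin capsule; inhibition of acid secretion measured.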

Canis familiaris [7] = experiment: % inhibition of Histamine-stimulated gastric acid secretion in Heidenhain pouch dog 4 uM/kg, on peroral administration of the compound.; type: functional, Canis lupus familiaris, Stomach; in short: as §3
[8] = target: T2, Potassium-transporting ATPase (Sus scrofa) (UniProt P18434+P19156); experiment: Inhibition of K+ stimulated gastric ATPase activity at 100 uM; type: tissue-based; conditions: Stomach; in short: as §1
Rattus norvegicus [9] = experiment: Inhibition of pentagastrin stimulated gastric acid secretion in anesthetized rat at 10 uM, on iv administration of the compound.; type: functional, Stomach; in short: as §2
Canis familiaris [10] = experiment: % inhibition of Histamine-stimulated gastric acid secretion in Heidenhain pouch dog 1 uM/kg, on iv administration of the compound.; type: functional, Canis lupus familiaris, Stomach
Rattus norvegicus [11] = experiment: Inhibition of pentagastrin stimulated gastric acid secretion in anesthetized rat on iv administration of the compound.; type: functional; conditions: Stomach; in short: as §2
Canis familiaris [12] = experiment: % inhibition of Histamine-stimulated gastric acid secretion in Heidenhain pouch dog at 1 umol/kg on iv administration of the compound.; type: functional; conditions: Canis lupus familiaris, Stomach
[13] = target: T2, Potassium-transporting ATPase (Sus scrofa); experiment: Inhibition of K+ stimulated gastric ATPase activity at 100 uM[…]; type: tissue-based; conditions: Stomach
Rattus norvegicus [14] = experiment: Inhibition of pentagastrin stimulated gastric acid secretion in anesthetized rat at 10 uM/kg, on iv administration of the compound.; type: functional, Stomach; in short: as §2

Sequence of Potassium-transporting ATPase (P18434 whole entry): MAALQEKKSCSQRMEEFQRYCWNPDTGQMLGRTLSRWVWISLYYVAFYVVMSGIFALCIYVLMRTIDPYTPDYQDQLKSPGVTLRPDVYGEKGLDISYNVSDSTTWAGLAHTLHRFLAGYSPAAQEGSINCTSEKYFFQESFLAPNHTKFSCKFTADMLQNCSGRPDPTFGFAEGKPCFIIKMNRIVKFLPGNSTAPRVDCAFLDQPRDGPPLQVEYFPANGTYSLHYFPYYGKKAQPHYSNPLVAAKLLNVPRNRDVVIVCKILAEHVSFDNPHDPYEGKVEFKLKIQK
Sequence of Potassium-transporting ATPase (P19156 whole entry): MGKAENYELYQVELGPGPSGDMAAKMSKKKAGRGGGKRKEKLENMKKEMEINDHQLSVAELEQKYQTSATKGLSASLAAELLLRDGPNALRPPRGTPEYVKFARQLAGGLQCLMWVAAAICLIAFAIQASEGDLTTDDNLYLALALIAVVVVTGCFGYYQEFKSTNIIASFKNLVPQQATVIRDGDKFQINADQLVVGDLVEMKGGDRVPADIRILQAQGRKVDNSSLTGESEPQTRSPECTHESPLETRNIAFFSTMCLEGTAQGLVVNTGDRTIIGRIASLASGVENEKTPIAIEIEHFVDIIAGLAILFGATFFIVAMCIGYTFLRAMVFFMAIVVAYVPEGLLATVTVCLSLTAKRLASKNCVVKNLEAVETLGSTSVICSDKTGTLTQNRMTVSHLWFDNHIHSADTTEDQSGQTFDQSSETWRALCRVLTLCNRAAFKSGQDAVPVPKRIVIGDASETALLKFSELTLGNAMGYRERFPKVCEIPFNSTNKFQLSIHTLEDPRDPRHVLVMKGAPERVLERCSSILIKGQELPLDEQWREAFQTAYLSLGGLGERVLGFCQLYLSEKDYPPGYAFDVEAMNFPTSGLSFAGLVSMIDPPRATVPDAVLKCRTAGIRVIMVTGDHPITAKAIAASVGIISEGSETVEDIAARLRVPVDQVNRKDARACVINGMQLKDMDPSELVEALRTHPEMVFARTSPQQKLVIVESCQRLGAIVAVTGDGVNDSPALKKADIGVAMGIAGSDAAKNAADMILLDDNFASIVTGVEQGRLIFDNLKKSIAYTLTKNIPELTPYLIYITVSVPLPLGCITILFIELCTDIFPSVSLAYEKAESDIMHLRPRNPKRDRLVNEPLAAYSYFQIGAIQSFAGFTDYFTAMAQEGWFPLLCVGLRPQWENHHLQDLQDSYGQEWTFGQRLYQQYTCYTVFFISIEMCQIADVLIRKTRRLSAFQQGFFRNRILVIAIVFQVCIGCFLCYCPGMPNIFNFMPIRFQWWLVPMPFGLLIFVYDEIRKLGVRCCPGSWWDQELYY

SMILES | IC50 [1] | other results
COc1cccc2c(Nc3ccccc3C)nc(NCc3ccco3)nc12 | 1900 nM | –
Cc1ccccc1Nc1nc(Nc2ccccc2C)c2ccccc2n1 | 600 nM | –
CCCC(=O)c1cnc2c(OC)cccc2c1Nc1ccccc1C | – | ED50 (Canis familiaris [2]): 0.26 µmol/kg; ED50 (Canis familiaris [3]): 1.6 µmol/kg
CN/C(=N\CCSCc1nc[nH]c1C)NC#N [CIMETIDINE] | – | ED50 (Canis familiaris [2]): 1.7 µmol/kg; ED50 (Canis familiaris [3]): 8.5 µmol/kg
COc1cccc2c(Nc3ccccc3C)ncnc12 | 11600 nM | inhibition [5]: 30%
CNc1nc(Nc2ccccc2C)c2cccc(OC)c2n1 | 640 nM | inhibition [5]: 19%
Cc1cc(F)ccc1Nc1nc(N(C)c2ccccc2)c2cc(OCCCN(C)C)ccc2n1 | 1100 nM | –
CCN(c1ccccc1)c1nc(Nc2ccccc2C)nc2ccccc12 | 320 nM | inhibition [5]: 59%
Cc1cc(F)ccc1Nc1nc(N(C)c2ccccc2)c2cccc(OCCCN3CCOCC3)c2n1 | 50 nM | inhibition [4]: 73%; Inhibition (Canis familiaris [7]): 0%
COc1cccc2c(Nc3ccccc3C)nc(NCc3ccccc3)nc12 | 2000 nM | –
Cc1ccccc1Nc1ncnc2ccccc12 | – | inhibition [8]: 28%; Inhibition (Rattus norvegicus [9]): 9%
CN(c1ccccc1)c1nc(N(C)c2ccccc2)c2sccc2n1 | 300 nM | –
Cc1cc(F)ccc1Nc1nc(N(C)c2ccccc2)c2cc(OCCN(C)C)ccc2n1 | 1300 nM | –
CNc1nc2c(C)cccc2c2c1CCN2c1ccccc1C | 180 nM | –
Cc1ccccc1Nc1nc(N(C)c2ccccc2)c2ccsc2n1 | 510 nM | –
COc1cccc2c(Nc3ccccc3C)nc(N)nc12 | 80 nM | Inhibition (Canis familiaris [6]): 0%; ED50 (Rattus norvegicus [11]): 7.11 µmol/kg; inhibition in vivo at 1 µmol/kg (Canis familiaris [12]): 39%
COc1ccc(Nc2nc(N(C)c3ccccc3)c3sccc3n2)c(C)c1 | 340 nM | –
COc1cccc2c(Nc3ccccc3C)nc(N(C)c3ccccc3)nc12 | 590 nM | inhibition [5]: 37%
Cc1ccccc1Nc1nc(NCCO)nc2ccccc12 | 4600 nM | inhibition [5]: 21%
CCNc1nc(Nc2ccccc2C)c2ccccc2n1 | 1390 nM | –
Cc1cc(F)ccc1Nc1nc2c(C)cccc2c2c1CCN2c1ccccc1C | 130 nM | –
Cc1ccccc1Nc1nc(Nc2ccccc2)c2ccsc2n1 | – | inhibition [13]: 27%
Cc1ccccc1Nc1nc(NCCc2ccccc2)nc2ccccc12 | 810 nM | inhibition [5]: 31%
CN(c1ccccc1)c1nc(N(C)c2ccccc2)c2ccsc2n1 | 1300 nM | Inhibition (Rattus norvegicus [14]): 14%

Now from value to compound, other results behind:

IC50 [1] | SMILES | other results
41 nM | Cc1cc(Cl)ccc1Nc1nc(N(C)c2ccccc2)c2ccccc2n1 | inhibition [4]: 31%
510 nM | COc1ccc2nc(Nc3ccccc3C)nc(N(C)c3ccccc3)c2c1 | inhibition [4]: 46%
34 nM | COc1ccc(N(C)c2nc(Nc3ccccc3C)nc3ccccc23)cc1 | Inhibition (Canis familiaris [6]): 12%; inhibition [5]: 60%
19 nM | Cc1ccccc1Nc1nc(N(C)c2ccc(O)cc2)c2ccccc2n1 | –
21 nM | Cc1cc(F)ccc1Nc1nc(N(C)c2ccccc2)c2ccccc2n1 | Inhibition (Canis familiaris [10]): 79%; Inhibition (Canis familiaris [7]): 0%; ED50 (Rattus norvegicus [11]): 1.94 µmol/kg
130 nM | Cc1cc(F)ccc1Nc1nc(N(C)c2ccccc2)c2ccsc2n1 | –
260 nM | Cc1ccccc1Nc1nc(N(C)c2ccccc2)c2cccc(O)c2n1 | –
140 nM | Cc1cc(F)ccc1Nc1nc(N(C)c2ccccc2)c2cccc(F)c2n1 | –
360 nM | COc1ccc(Nc2nc(N(C)c3ccccc3)c3ccccc3n2)c(C)c1 | –
32 nM | COc1cccc2c(N(C)c3ccccc3)nc(Nc3ccc(F)cc3C)nc12 | inhibition [4]: 94%; Inhibition (Canis familiaris [10]): 96%; Inhibition (Canis familiaris [7]): 32%
24 nM | Cc1ccccc1Nc1nc(N(C)c2ccccc2)c2cc(O)ccc2n1 | –
100 nM | Cc1cc(F)ccc1Nc1nc(N(C)c2ccccc2)c2cccc(OCCO)c2n1 | –
